Screening results as filed in PubChem.
Arr AP2 block: inhibitors of beta-arrestin/AP2 binding, primary screen, biochemical, GPCR trafficking, flow cytometry; beta-arrestin 1 C-terminal peptide binding to AP2 beta2-adaptin appendage (human); FITC-arrestin peptide / GST-AP2 beads; AP2 beta2 appendage carries R879A mutation; inhibition, % at 10 µM; 0.31% of 340,000 active;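 active = inhibition above a set limit, near 3 SD of compounds lacking own fluorescence, cut at about 54% in these data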
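system = GST-tagged AP2 beta2-adaptin appendage (R879A) on 4 µm glutathione beads | reagent = FITC-labelled arrestin peptide probe, 50 nM final | schedule = compound with beads 12 min RT, then probe 1 h RT | signal = HyperCyt-sampled flow cytometry, FL1 channel, ex 488/em 535 nm | read-out = percent response from loss of bead-bound FITC fluorescence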
PolyA inhibitor: polyadenylation inhibitors in yeast reporter cells, primary screen, luminescence, S. cerevisiae | S. cerevisiae SKY197-pL101 polyadenylation reporter, beta-gal luminescence; efflux-impaired pdr1/pdr3 knockout yeast; score 100 = 6 SD above DMSO | activity score, % at 12 µM | 0.02% of 300,000 active | AID 1875, 2009;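 active = lowest replicate activity score at least 50, where 100 means six control SD above control mean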;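 also: yeast exposed to compound for 9 h at 30 °C; higher score means more reporter readthrough which indicates perturbed polyadenylation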
APOBEC3G inh: APOBEC3G DNA deaminase inhibitors, primary screen, biochemical, fluorescence, single-stranded DNA substrate, uHTS | AID 493012, 2011 | inhibition, % at 20 µM | recombinant A3G, ssDNA deamination FAM/TAMRA fluorescence | 0.28% of 330,000 active;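 active = inhibition of at least 40% at 20 µM, with no more than 30% in the related APOBEC3A deaminase screen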
AHR activator: AHR activators, primary screen, cell-based, luminescence, luciferase reporter, human. Aryl hydrocarbon receptor (Homo sapiens), P35869. AHR-responsive luciferase reporter cells. activation, % at 5 µM. 2.5% of 320,000 active. AID 2796, 2010; in the data active = activation above about 47%
UCH37 inh: inhibitors of human UCH37 deubiquitinase, primary screen, biochemical, Ub-AMC cleavage, fluorescence; Ubiquitin carboxyl-terminal hydrolase isozyme L5 (Homo sapiens), Q9Y5K5; purified proteasome/UCH37; inhibition, % (concentration not given with the values); 0.33% of 330,000 active; AID 588478, 2011;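 active = mean inhibition over replicate wells above about 20%, limit read from the data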
Target sequence (Q9Y5K5 whole entry, looked up): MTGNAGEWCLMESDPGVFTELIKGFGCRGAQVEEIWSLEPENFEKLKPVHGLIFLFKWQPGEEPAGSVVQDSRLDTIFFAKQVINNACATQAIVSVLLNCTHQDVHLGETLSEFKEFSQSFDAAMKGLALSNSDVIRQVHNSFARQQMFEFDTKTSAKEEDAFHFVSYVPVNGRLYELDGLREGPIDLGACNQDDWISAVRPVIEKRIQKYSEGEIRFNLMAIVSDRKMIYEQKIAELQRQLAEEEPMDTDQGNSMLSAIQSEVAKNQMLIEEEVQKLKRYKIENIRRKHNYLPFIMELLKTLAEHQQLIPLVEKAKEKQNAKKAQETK
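Material: Human UCH37 enzyme supplied as purified proteasome complex | Schedule: 30 min compound-proteasome preincubation then 25 min substrate reaction, room temperature | Detection: AMC fluorescence from Ub-AMC cleavage, excitation 355 nm, emission 460 nm | Benchmarks: Wells without proteasome as full block, compound-free enzyme plus substrate as uninhibited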
APOBEC3A inh: APOBEC3A ssDNA deaminase inhibitors, primary screen, selectivity assay for APOBEC3G inhibitor project, biochemical, FAM/TAMRA oligo cleavage fluorescence | DNA dC->dU-editing enzyme APOBEC-3A (Homo sapiens), P31941 | recombinant A3A, FAM/TAMRA ssDNA deamination fluorescence | inhibition, % at 20 µM | 0.41% of 330,000 active;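 active = at least 40% inhibition at 20 µM here, with at most 30% in a related deaminase screen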
Target sequence (P31941 whole entry, looked up): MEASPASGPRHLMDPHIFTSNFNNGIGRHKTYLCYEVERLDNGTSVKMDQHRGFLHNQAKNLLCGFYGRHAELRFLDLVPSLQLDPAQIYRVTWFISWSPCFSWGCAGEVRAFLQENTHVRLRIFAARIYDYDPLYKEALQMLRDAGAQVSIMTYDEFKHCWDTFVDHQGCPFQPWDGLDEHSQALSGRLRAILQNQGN
APOBEC3A confirm: APOBEC3A deaminase inhibitors, retest, confirmation, selectivity assay for APOBEC3G inhibitor project, biochemical, single concentration, fluorescence readout; 63% of 1,400 active; recombinant A3A, ssDNA deaminase UDG fluorescence assay; shares compounds with APOBEC3A inh; inhibition, % at 20 µM; AID 493151, 2011;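 active = inhibition reaching a set limit, 80% of the first screen's cutoff, at 20 µM in any replicate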
UDG A3A counter: E. coli UDG inhibitors, confirmation, counter-screen for APOBEC3A inhibitor project, biochemical, single concentration, fluorescence, FAM/TAMRA oligo. inhibition, % at 20 µM. AID 504714, 2011. 1,000 tested, under 10 active. UDG counterscreen, FAM/TAMRA uracil oligo fluorescence. shares compounds with APOBEC3A inh; call rule not given here
Hits are given with their value; n = inactive; x = no result given. Sampled rows, rich in hits. Any-hit rate of the full collection: about 3.4%.

SMILES	Arr AP2 block	PolyA inhibitor	APOBEC3G inh	AHR activator	UCH37 inh	APOBEC3A inh	APOBEC3A confirm	UDG A3A counter
COc1ccc2c(c1)CC(C)CC2=NNC(=O)c1ccco1 (stereo unspecified)	x	x	x	x	n	x	x	x
Cc1ccc(-c2n[nH]c(=S)n2N=C/C=C\c2ccccc2[N+](=O)[O-])cc1	x	x	x	x	n	x	x	x
O=C(CNC(=O)c1ccc(S(=O)(=O)N2CCCC2)cc1)NN=Cc1ccccc1	x	x	x	x	n	x	x	x
O=C(COc1ccc(C=NNC(=O)c2ccccc2O)cc1)Nc1ccccc1	x	x	x	x	n	x	x	x
CC(C)CN(C(=O)CCCc1nc2ccccc2c(=O)[nH]1)c1c(N)n(Cc2ccccc2)c(=O)[nH]c1=O	n	n	n	n	n	42	n	x
CC(C)Nc1nc(NC(C)C)nc(N(C)n2cnnc2)n1	n	n	n	n	n	41	n	x
Cc1ccc(C=Nn2c(-c3cccs3)n[nH]c2=S)cc1	x	x	x	x	n	x	x	x
COc1cc([N+](=O)[O-])ccc1NC(=O)Nc1cnccn1	n	n	n	n	n	n	x	x
CC(C)CCOCC(O)CCC(=O)NNC(=S)Nc1ccccc1 (stereo unspecified)	n	n	n	n	n	92	n	n
COc1cc(/C=C/c2cccc[n+]2C)ccc1OCC(=O)Nc1ccccc1	n	n	n	n	n	73	79	n
COC(=O)c1ccc2c(c1)C(C)(C)C(/C=C/c1ccc(OC)c(OC)c1OC)=[N+]2C	n	n	n	n	n	94.8	82.8	n
CC1CCN(C(=O)c2ncn(C)c2C(=O)N2CCC(C)CC2)CC1	n	x	n	n	n	55	69	n
C[N+]1(CC(=O)OCCCC2CCCCC2)CCCC1	n	n	n	n	n	69	76	n
COc1cccc(C(C)=NNS(=O)(=O)c2ccc(Cl)cc2)c1	x	x	x	x	n	x	x	x
Cn1c(CNC(=O)c2ccco2)nnc1SCC(=O)N1c2ccccc2Sc2ccccc21	n	x	n	n	n	63	58	n
O=C(CSc1nnc(NC(=O)c2ccccc2C(=O)O)s1)Nc1ccccc1Cl	n	n	n	n	n	60.3	46.5	n
COCc1cc(C)nc(Sc2nc3c(c(=O)n(C)c(=O)n3C)n2C)c1C#N	n	n	n	x	n	50	44	n
Cc1ccc(OCc2ccoc2C(=O)O)cc1C	n	n	n	n	n	42	37	n
CCOC(=O)c1cc(-c2ccccc2)sc1NC(=O)C(C)C	n	n	n	n	n	n	x	x
CCOC(=O)NN=C1CCc2ccccc21	x	x	x	x	n	x	x	x
CC(O)CCC(=O)NNC(=S)Nc1ccccc1 (stereo unspecified)	n	n	n	n	n	n	x	x
CCOc1ccc(NC(=O)CCC(=O)NN=C(C)c2cccs2)cc1	x	x	x	x	n	x	x	x
COc1cc(C=NNC(=O)CCn2cnc(-c3ccccc3)c2-c2ccccc2)ccc1O	x	x	x	x	n	x	x	x
COc1ccc(N2CC(C(=O)NCc3ccco3)CC2=O)cc1 (stereo unspecified)	n	n	n	n	n	40.9	45.8	n
COc1cc(C=NNc2nc(Nc3ccccc3)nc(N3CCOCC3)n2)ccc1OC(=O)c1ccco1	x	x	x	x	n	x	x	x
SMILES	Arr AP2 block	PolyA inhibitor	APOBEC3G inh	AHR activator	UCH37 inh	APOBEC3A inh	APOBEC3A confirm	UDG A3A counter
COc1ccc(C2=[N+](C)CCn3cccc32)c(OC)c1	n	n	n	n	n	63	73	n
O=C1Nc2ccccc2/C1=N/c1sc2c(c1C(=O)NCCc1ccccc1)CCCC2	n	n	n	n	x	43.8	n	n
COc1cc(/C=C/c2cccc[n+]2C)ccc1OCC(=O)Nc1cccc(Cl)c1	n	n	n	n	n	81	75	n
CN1CCN(c2nnc(-c3ccccc3)c(-c3ccccc3)n2)CC1	n	n	n	n	n	66	27	n
CC(C)Cc1nnc(NC(=O)Nc2ccccc2)s1	n	n	n	n	n	70	n	n
Cc1ccc(S(=O)(=O)N(CCC(=O)N2CCOCC2)c2ccccc2)cc1	n	x	n	x	n	61.8	n	x
O=C(Nc1ccc(-c2cnco2)cc1)c1ccc(Cl)cc1	n	n	n	n	n	n	x	x
COc1ccc(Nc2nc3nonc3nc2N2CCCCC2)cc1	n	n	n	n	n	n	x	x
O=C(CCC(=O)Nc1ccccc1)NN=Cc1ccc2c(c1)OCO2	x	x	x	x	n	x	x	x
CC(=NNS(=O)(=O)c1ccc(C)c([N+](=O)[O-])c1)c1ccc2c(c1)OCO2	x	x	x	x	n	x	x	x
O=C(OCC(=O)N1CCCC1)c1ccc(O)cc1	n	n	n	n	x	n	x	x
O=C(Nc1cccnc1)C1OCCc2ccccc21 (stereo unspecified)	n	n	n	n	n	n	x	x
COc1ccc(S(=O)(=O)N(CCc2ccccc2)CC(=O)NC(C)C)cc1	n	n	n	n	n	50	48	n
CCN(C(=O)Cn1c(=O)oc2ccccc21)c1cccc(C)c1	n	n	n	n	n	100	n	x
CCN1C(=O)/C(=C\N(C)C)SC1=NS(=O)(=O)c1ccc(C)cc1	x	x	x	x	n	x	x	x
CC(/C=C/c1ccco1)=NNC(=O)c1cc(C)[nH]n1	x	x	x	x	n	x	x	x
CC(C)(C)C1CCC(OC(=O)C[N+]2(C)CCCC2)CC1 (stereo unspecified)	n	n	n	n	n	47	79	n
N/C(=N\OC(=O)Cc1ccc([N+](=O)[O-])cc1)c1ccc([N+](=O)[O-])cc1	n	n	n	n	x	53.4	n	n
c1ccc(-c2noc(-c3ccc4ccccc4c3)n2)nc1	n	n	n	n	n	n	x	x
O=C(NN=Cc1ccccc1O)C1CC(=O)N(c2ccc(Cl)cc2)C1 (stereo unspecified)	x	x	x	x	n	x	x	x
O=C(Oc1ccc2c(c1)OCO2)c1cc2c(s1)CCC2	n	n	n	n	n	62	79	x
Cc1cc(Nc2ccccc2Br)n2nc(C)nc2n1	n	n	n	n	n	n	x	x
